Most compounds without a hit are left out; they make up all but 0.72% or so of the library.
bIAP inhibitor: blocks bovine intestinal alkaline phosphatase activity | purified bovine IAP, CDP-star luminescence, 30 min | inhibition, % at 20 µM | 190,000 tested, under 10 active;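 active = over 50% inhibition of intestinal alkaline phosphatase at 20 µM in the single-dose screen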
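Assay system – bovine IAP enzyme · Quantity – bovine IAP at 1/65,000,000 final dilution · Detection – CDP-star luminescence signal · Times – 30 min reaction at room temperature · Also added – CDP-star substrate at 30 µM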
mIAP block: blocks mouse intestinal alkaline phosphatase; inhibition, % at 10 µM; purified mouse IAP, CDP-Star luminescence, 30 min; 330,000 tested, 0.2% active; AID 2806;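 active = inhibition of at least 40% at 10 µM in the primary screen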;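 note: plate controls were DMSO with enzyme for no effect and no enzyme wells for full effect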
hIAP inh: human IAP inhibition; P09923; purified IAP, CDP-Star luminescence, 30 min; inhibition, % at 10 µM; 330,000 tested, 0.12% active;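 active = inhibition reaching a set limit with compound at 10 µM in the primary screen, cut at about 35% in these data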;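 note: plate controls were DMSO wells with enzyme for no effect and no-enzyme buffer wells for full effect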
Target sequence (P09923 whole entry, looked up): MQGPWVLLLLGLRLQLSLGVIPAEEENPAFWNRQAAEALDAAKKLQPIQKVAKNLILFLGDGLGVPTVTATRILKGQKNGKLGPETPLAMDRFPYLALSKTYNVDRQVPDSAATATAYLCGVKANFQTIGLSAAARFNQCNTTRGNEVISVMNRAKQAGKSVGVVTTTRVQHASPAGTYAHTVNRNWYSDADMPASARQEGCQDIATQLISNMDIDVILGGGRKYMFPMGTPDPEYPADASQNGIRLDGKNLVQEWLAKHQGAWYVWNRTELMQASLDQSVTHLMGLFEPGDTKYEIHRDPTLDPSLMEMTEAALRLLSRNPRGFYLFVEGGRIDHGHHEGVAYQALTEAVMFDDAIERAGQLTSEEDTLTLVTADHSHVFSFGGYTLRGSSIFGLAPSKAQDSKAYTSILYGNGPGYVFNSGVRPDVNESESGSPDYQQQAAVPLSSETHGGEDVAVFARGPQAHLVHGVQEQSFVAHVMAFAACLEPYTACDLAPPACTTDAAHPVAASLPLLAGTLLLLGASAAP
mIAP act: increases mouse intestinal alkaline phosphatase activity. muIAP, CDP-Star luminescence, 30 min; active compounds read high; 1 = vehicle-only enzyme signal, 0 = enzyme-free wells. 330,000 tested, 0.24% active. activation factor at 10 µM;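 active = activation factor of at least 2 at 20 µM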
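System: mouse IAP enzyme. Reagent: CDP-Star chemiluminescent phosphatase substrate. Benchmarks: DMSO wells, no-enzyme wells. Times: 30 min enzyme-substrate-compound incubation at room temperature. Detection: luminescence from enzymatic CDP-Star hydrolysis. Doses: test compounds delivered from DMSO solution.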
bIAP activator: increases bovine intestinal alkaline phosphatase activity. activation factor at 20 µM. 200,000 tested, 0.17% active. purified bovine IAP, CDP-star luminescence, 30 min; active compounds read high; fold of DMSO-control signal, blank-subtracted;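 active = activation factor of 2 or more at 20 µM, a signal rise over negative controls twice the positive control's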
hIAP act: increases human intestinal alkaline phosphatase activity; purified human IAP, CDP-Star luminescence, 30 min; active compounds read high; 1 = vehicle-only enzyme, 0 = enzyme-free background; activation factor at 10 µM; 330,000 tested, 0.16% active; AID 2524;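 active = activation factor of the enzyme at least 2-fold when tested at 20 µM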
An asterisk follows results filed as active; . = not tested or not shown.

SMILES	bIAP inhibitor	mIAP block	hIAP inh	mIAP act	bIAP activator	hIAP act
C=CCCC(=O)N1CCC(CCC(=O)NC2CC2)CC1	.	7	1	0.93	.	0.99
O=C(N/N=C/c1ccc(O)cc1)c1cc(-c2ccc3c(c2)OCO3)n[nH]1	11	14	36*	0.86	0.9	0.65
COc1ccc(-c2nc3ccccc3n2Cc2ccccc2)cc1	-196	3	-17	0.97	3*	1.2
CC(NC(=O)Nc1ccccc1)C(c1cccs1)N1CCOCC1 (configuration not stated)	4	-2	3	1	1	0.97
COc1ccc(NC(=O)CN(c2cc(C)cc(C)c2)S(=O)(=O)c2c(C)noc2C)cc1	5	-66	7	1.7	1	0.93
COc1cccc(-c2cnc(NCc3cc(Cl)ccc3O)n2C)c1	-117	4	21	0.96	2.2*	0.79
OCC[C@H]1C[C@H](O)[C@@H](O)[C@@]2(CCCO2)O1	.	-8	-2	1.1	.	1
COc1ccc(CN(CC2CCC(C(=O)O)CC2)C(=S)Nc2cccc(C)c2)cc1 (configuration not stated)	-140	2	7	0.97	2.4*	0.93
Cc1ccccc1C(=O)Nc1cccc(NC(=O)c2cccnc2)c1	.	4	0	0.96	.	1
CCOc1ccc2nc(NCCNC(=O)Nc3cccc(C)c3)c(C#N)cc2c1	-79	-115	12	2.2*	1.8	0.88
CCOc1ccc(C(=O)N/N=C/c2ccccc2[N+](=O)[O-])cc1	-101	-10	-12	1.1	2*	1.1
Cc1ccc(Cl)c(N/C=C/C(=O)c2ccccc2)c1	.	2	-13	0.98	.	1.1
CC1=CC(C)(C)N2C(=O)C3(N=C(N)NC(Nc4ccccc4)=N3)c3cc(C)cc1c32 (configuration not stated)	-134	-121	2	2.2*	2.3*	0.98
Cc1ccc(COC(=O)CCCN=C2NS(=O)(=O)c3ccccc32)cc1	.	5	-13	0.95	.	1.1
CC(=O)n1cc(N(C(=O)CCl)c2ccc([N+](=O)[O-])cc2)c2ccccc21	.	5	-12	0.95	.	1.1
O=C(Nc1ccc(F)cc1)Nc1ccc(S(=O)(=O)N2CCCC2)cc1	.	-93	-2	1.9	.	1
Cc1cccc(NC(=S)NC(NC(=O)c2ccco2)C(Cl)(Cl)Cl)c1 (configuration not stated)	19	-104	-2	2*	0.8	1
COc1ccc(-c2[nH]ncc2C2N=C(N)Nc3nc4ccccc4n32)cc1 (configuration not stated)	-120	-24	-57	1.2	2.2*	1.6
O=C(Nc1ccccc1)Nc1ccc(Br)cc1F	14	-81	17	1.8	0.9	0.83
O=S(=O)(c1ccc(N2CCC(c3ccc(Cl)cc3)=N2)cc1)N(CCO)CCO	-168	-120	-6	2.2*	2.7*	1.1
Cc1ccc(Cl)cc1-n1ncc2c(NNC(=O)c3ccco3)ncnc21	-37	7	-140	0.93	1.4	2.4*
C=CC[C@H](CC(=O)N(CCO)Cc1ccccc1)C(=O)N[C@@H](COC(=O)[C@@H](CC=C)Cc1ccc(F)cc1)Cc1c[nH]c2ccccc12	.	-1	-15	1	.	1.2
C#CCOCCOCCOCCNc1nc(N2CCN(C(=O)CCCCCCCCCCNC(=O)[C@H](CO)n3cc(CCCCCN)nn3)CC2)nc(N2CCN(C(=O)CCCCCCCCCCNC(=O)[C@H](CCCN=C(N)N)n3cc(C[C@@H](C)CC)nn3)CC2)n1	.	-52	2	1.5	.	0.98
O=C(CCN1CCN(S(=O)(=O)c2cccc([N+](=O)[O-])c2)CC1)Nc1ccccc1F	.	10	11	0.9	.	0.89
CC(NC(=S)Nc1cccc(C(F)(F)F)c1)C(C)(C)C (configuration not stated)	15	-266	-17	3.7*	0.8	1.2
SMILES	bIAP inhibitor	mIAP block	hIAP inh	mIAP act	bIAP activator	hIAP act
COc1ccccc1CNC(=O)c1ccc2nc(N3CCOCC3)sc2c1	.	-2	-8	1	.	1.1
COc1ccc(Cl)cc1-c1n[nH]c(=S)n1Cc1ccccc1	.	42*	-6	0.58	.	1.1
Cc1ccc2nc(N3C(=O)C(O)=C(C(=O)c4ccc(C)o4)C3c3ccco3)sc2c1 (configuration not stated)	.	50*	-22	0.5	.	1.2
COc1ccc(Cl)cc1NC(=O)CN(C)C(=O)CCNC(=O)c1ccccc1OC	.	-10	2	1.1	.	0.98
COc1ccc2[nH]c3c(c2c1)CCN1C(=O)C(CC(=O)NC/C=C(\C)CCC=C(C)C)C[C@H](C(=O)N2CCCCC2)[C@@]31C (some centres not stated)	.	-100	.	2*	.	.
CC(/C=C/c1ccco1)=N\NC(=O)c1cc(C)[nH]n1	-25	41*	-22	0.59	1.2	1.2
CCOc1cc(/C=C2/N=C(C)C(C(=O)OC)=C2O)ccc1O	.	42*	17	0.58	0.4	0.83
CCCCNc1nc2ccccc2[nH]1	-210	9	-14	0.91	3.1*	1.1
CCOC(=O)c1c(-c2ccc(C)o2)csc1NC(=O)CN1CCCCC1	-6	15	8	0.85	1.1	0.92
CCOC(=O)Cc1nc2nc(C)cc(C)n2n1	-8	6	-4	0.94	1.1	1
O=C(N=Nc1c(O)[nH]c2ccccc12)c1cccc(S(=O)(=O)Nc2ccccc2Cl)c1	-23	12	-13	0.88	1.2	1.1
CC1CCCCC1NC(=S)Nc1ccc(SC(F)F)cc1 (configuration not stated)	21	-227	-10	3.3*	0.8	1.1
O=C(CSCc1ccco1)c1ccc(Cl)s1	13	45*	1	0.55	0.9	0.99
CCCN(CCC)C(=O)CSc1nc2n[nH]c(C)c2c(=N)n1-c1ccc(OCC)cc1	-111	-8	10	1.1	2.1*	0.9
CCC1C(=O)NCCN1C(=O)c1ccc2nc(Cc3cccc(Cl)c3)oc2c1 (configuration not stated)	.	-2	-14	1	.	1.1
COc1ccc(Cl)cc1C(=O)NNC(=O)CSc1nnnn1C	-15	2	-30	0.98	1.1	1.3
COc1ccc(CNC(=O)C2=CC(c3ccc(C)cc3)=NS(=O)(=O)N2C)cc1	.	3	4	0.97	.	0.96
Oc1ccc(-c2nc(-c3ccc(O)c(O)c3)cs2)cc1	16	32	38*	0.68	0.8	0.62
Cc1[nH]c2ccc(-c3nnc(SCC(=O)c4ccc(F)cc4)o3)cc2c1C	2	57*	-18	0.43	1	1.2

Compound activity as filed in PubChem BioAssay.
